In brackets after ≈: the same amount, converted by molar mass.
Columns and labels:
Plasmodium falciparum = assay: Antimalarial activity against chloroquine-resistant Plasmodium falciparum W2 infected human erythrocytes; assay type: functional, organism-based
Summary of the method: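 P. falciparum W2 (chloroquine-resistant) grown in human O+ erythrocytes, RPMI 1640 with 10% human plasma. Sorbitol-synchronized trophozoites plated at 2% parasitaemia, 2.5% haematocrit. Molecules dissolved in ethanol, serially diluted in hypoxanthine-free RPMI 1640, chloroquine reference run in parallel. Growth read by [³H]hypoxanthine incorporation. IC50 taken relative to drug-free control cultures.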

Plasmodium berghei [1] = assay: Growth inhibition of Plasmodium berghei infected BALB/c mice (Mus musculus) at 20 mg/kg subcutaneous dose; assay type: functional, NK65; design: scale not given: the % may be the effect or the level left
Summary of the method: (§1)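 Balb/c mice infected with blood-stage P. berghei, 6 per group, given 20 mg/kg orally or subcutaneously. Controls were untreated or saline-treated mice, plus mice given non-curative chloroquine. Blood smears were methanol-fixed and Giemsa-stained, and parasitaemia was counted in 1000 to 6000 erythrocytes. Percent reduction of parasite growth is relative to non-treated mice at day 7 post-inoculation.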

Plasmodium berghei [2] = assay: Growth inhibition of Plasmodium berghei infected BALB/c mice (Mus musculus) at 20 mg/kg perorallydose; assay type: functional, NK65; design: scale not given: the % may be the effect or the level left; details: route oral; summary of the method: as §1
Plasmodium berghei [3] = assay: Growth inhibition of Plasmodium berghei infected BALB/c mice (Mus musculus) at 15 mg/kg subcutaneous dose; assay type: functional, NK65; design: scale not given: the % may be the effect or the level left
Plasmodium berghei [4] = assay: Growth inhibition of Plasmodium berghei in BALB/c mice (Mus musculus) at 15 mg/kg peroral dose; assay type: functional, NK65; design: scale not given: the % may be the effect or the level left; details: route oral

Structure (SMILES)	IC50 (Plasmodium falciparum)	other results
OC1(C(F)(F)F)CC(c2ccc(Cl)cc2)=NN1c1ccnc2cc(Cl)ccc12 (stereo not given)	1.69 µg/mL (≈ 3.97 µM)	Activity (Plasmodium berghei [1]): 47%; Activity (Plasmodium berghei [2]): 0%
COc1ccc(C2=NN(c3ccnc4cc(Cl)ccc34)C(O)(C(F)(F)F)C2)cc1 (stereo not given)	> 50 µg/mL	–
Cc1ccc(C2=NN(c3ccnc4cc(Cl)ccc34)C(O)(C(F)(F)F)C2)cc1 (stereo not given)	3.04 µg/mL (≈ 7.49 µM)	–
FC(F)(F)c1cc(-c2ccc(Br)cc2)nn1-c1ccnc2cc(Cl)ccc12	> 50 µg/mL	–
OC1(C(F)(F)F)CC(c2ccc(Br)cc2)=NN1c1ccnc2cc(Cl)ccc12 (stereo not given)	1.55 µg/mL (≈ 3.29 µM)	Activity (Plasmodium berghei [1]): 82%; Activity (Plasmodium berghei [2]): 0%
FC(F)(F)c1cc(-c2ccc(-c3ccccc3)cc2)nn1-c1ccnc2cc(Cl)ccc12	18.5 µg/mL (≈ 41.2 µM)	–
FC(F)(F)c1cc(-c2ccc(Cl)cc2)nn1-c1ccnc2cc(Cl)ccc12	> 50 µg/mL	–
CCN(CC)CCCC(C)Nc1ccnc2cc(Cl)ccc12 (stereo not given) [CHLOROQUINE]	–	Activity (Plasmodium berghei [3]): 100%; Activity (Plasmodium berghei [4]): 53%
O=[N+]([O-])c1ccc(C2=NN(c3ccnc4cc(Cl)ccc34)C(O)(C(F)(F)F)C2)cc1 (stereo not given)	5.71 µg/mL (≈ 13.1 µM)	–
FC(F)(F)c1cc(-c2ccccc2)nn1-c1ccnc2cc(Cl)ccc12	9.53 µg/mL (≈ 25.5 µM)	–
COc1ccc(-c2cc(C(F)(F)F)n(-c3ccnc4cc(Cl)ccc34)n2)cc1	> 50 µg/mL	–
Cc1ccc(-c2cc(C(F)(F)F)n(-c3ccnc4cc(Cl)ccc34)n2)cc1	> 50 µg/mL	–
O=[N+]([O-])c1ccc(-c2cc(C(F)(F)F)n(-c3ccnc4cc(Cl)ccc34)n2)cc1	> 50 µg/mL	–
Fc1ccc(-c2cc(C(F)(F)F)n(-c3ccnc4cc(Cl)ccc34)n2)cc1	27.6 µg/mL (≈ 70.5 µM)	–
OC1(C(F)(F)F)CC(c2ccccc2)=NN1c1ccnc2cc(Cl)ccc12 (stereo not given)	1.39 µg/mL (≈ 3.55 µM)	Activity (Plasmodium berghei [1]): 0%; Activity (Plasmodium berghei [2]): 0%
Cc1cc(C(F)(F)F)n(-c2ccnc3cc(Cl)ccc23)n1	4.29 µg/mL (≈ 13.8 µM)	–
OC1(C(F)(F)F)CC(c2ccc(-c3ccccc3)cc2)=NN1c1ccnc2cc(Cl)ccc12 (stereo not given)	2.12 µg/mL (≈ 4.53 µM)	–
OC1(C(F)(F)F)CC(c2ccc(F)cc2)=NN1c1ccnc2cc(Cl)ccc12 (stereo not given)	2.13 µg/mL (≈ 5.2 µM)	–

Source: ChEMBL document CHEMBL1149438, “Antimalarial activity of 4-(5-trifluoromethyl-1H-pyrazol-1-yl)-chloroquine analogues” (Bioorg Med Chem Lett, 2006)
